The values that follow come from ChEMBL document CHEMBL1153349, “3-Hydroxy-4-oxo-4H-pyrido[1,2-a]pyrimidine-2-carboxylates--a new class of HIV-1 integrase inhibitors” (Bioorg Med Chem Lett, 2009).

pIC50: −log10 of the molar value.

The target in data set [1] is Human immunodeficiency virus type 1 integrase (Human immunodeficiency virus 1, UniProt Q7ZJM1). The data set is described as follows: Inhibition of HIV1 recombinant integrase strand transfer activity.
Data set [2] relates to Human immunodeficiency virus 1. The data set is described as follows: Antiviral activity against HIV1 3B infected in human MT4 cells after 3 days by ELISA in presence of 50% normal human serum. It counts as functional. The settings on record: Human immunodeficiency virus 1, 3B, MT4, 72 h; read-out: CIC95. The procedure, abridged:
(§1)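 HIV-1 infection spread was measured in cell culture (spread assay) under low-serum (10% fetal bovine serum) or high-serum (50% normal human serum) conditions.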
On the technique in general: ELISA stands for enzyme-linked immunosorbent assay.

Data set [3] has as its system Human immunodeficiency virus 1. The data set is described as follows: Antiviral activity against HIV1 3B infected in human MT4 cells after 3 days by ELISA in presence of 10% fetal bovine serum. It counts as functional. As to conditions: Human immunodeficiency virus 1, 3B, MT4, 72 h; read-out: CIC95. The essentials: as §1
Another data set deals with MT4. The data set is described as follows: Cytotoxicity against human MT4 cells assessed as morphological changes up to 50 uM after 4 days. It counts as cell-based. The settings on record: mt4, 96 h.
A short description of data set [4]: Oral bioavailability in rat at 3 mg/kg. It counts as ADME, organism-based. As to conditions: in vivo. The procedure, abridged: (§2)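 Rats were dosed at 3 mg/kg both intravenously and orally, and the plasma PK profile was obtained. Parameters were AUC, plasma half-life and oral bioavailability (F%). Plasma clearance was taken from the IV dose.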
The subject of another data set is Rattus norvegicus. The data set is described as follows: AUC in rat plasma at 3 mg/kg, iv and po. It counts as ADME, organism-based. More on the design: dose 3 mg/kg, route oral. The settings on record: in vivo. The procedure, abridged:
as §2

Data set [5] in a line: Plasma clearance in rat at 3 mg/kg, iv. It counts as ADME, organism-based. Set-up: dose 3 mg/kg, route intravenous. The essentials: as §2
Data set [6] can be described thus: Half life in rat plasma at 3 mg/kg, iv and po. More on the design: dose 3 mg/kg, route oral. The format is ADME, organism-based. The procedure, abridged:
as §2

Human immunodeficiency virus type 1 integrase, sequence (Q7ZJM1 whole entry): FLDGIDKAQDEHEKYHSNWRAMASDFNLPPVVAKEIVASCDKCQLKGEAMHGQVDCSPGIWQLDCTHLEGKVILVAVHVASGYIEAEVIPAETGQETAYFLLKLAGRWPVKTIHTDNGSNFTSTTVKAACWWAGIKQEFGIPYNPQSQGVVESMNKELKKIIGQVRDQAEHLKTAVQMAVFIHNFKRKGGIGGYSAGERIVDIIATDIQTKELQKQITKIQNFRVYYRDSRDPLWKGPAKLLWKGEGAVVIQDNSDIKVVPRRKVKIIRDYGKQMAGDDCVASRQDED

Take `CCN(C(=O)c1ccncc1)c1cccn2c(=O)c(O)c(C(=O)NCc3ccc(F)cc3)nc12`: in data set [1], the pIC50 is 7.30. Also, the IC95 in data set [2] and in data set [3] was greater than 1000 nM in each case. Besides, in the data set with MT4, the Activity result is “Non-toxic”.
Regarding `CCN(C(=O)c1ccccn1)c1cccn2c(=O)c(O)c(C(=O)NCc3ccc(F)cc3)nc12`, the pIC50 in data set [1] was 7.68. Further, the IC95 is 1000 nM in data set [2] and 250 nM in data set [3]. The Activity result in the data set with MT4 is “Non-toxic”.
Regarding `CCN(C(=O)C(=O)N1CCCC1)c1cccn2c(=O)c(O)c(C(=O)NCc3ccc(F)cc3)nc12`, the pIC50 in data set [1] is 7.68. Also, the IC95 in data set [2] stood at 1000 nM; in data set [3] it was 31 nM. The Activity result in the data set on MT4 is reported as “Non-toxic”.
Consider `O=C(NCc1ccc(F)cc1)c1nc2c(CN3CCOCC3)cccn2c(=O)c1O`, for which the pIC50 in data set [1] is 6.77.
On to `CC(=O)N1CCN(Cc2cccn3c(=O)c(O)c(C(=O)NCc4ccc(F)cc4)nc23)CC1`, for which, in data set [1], the pIC50 is 6.73.
Consider `O=C(NCc1cccn2c(=O)c(O)c(C(=O)NCc3ccc(F)cc3)nc12)c1ccccc1`, for which, in data set [1], the pIC50 was 7.62.
As for `CN(C)C(=O)C(=O)N(C)c1cccn2c(=O)c(O)c(C(=O)NCc3ccc(F)cc3)nc12`, the pIC50 in data set [1] was 7.59. Besides, the IC95 in data set [2] is 500 nM; in data set [3] it was 125 nM. In the data set on MT4, the Activity entry is on record as “Non-toxic”.
With `CCN(CC)C(=O)C(=O)N(CC)c1cccn2c(=O)c(O)c(C(=O)NCc3ccc(F)cc3)nc12`, in data set [1], the pIC50 is 7.72. In addition, the IC95 in data set [2] worked out at 125 nM; in data set [3], 62 nM. For the same compound, the Activity result with MT4 is given as “Non-toxic”.
In the same order, the values of `CCN(C(=O)C(=O)N1CCN(C)CC1)c1cccn2c(=O)c(O)c(C(=O)NCc3ccc(F)cc3)nc12` are 7.68, 500 nM, 125 nM and “Non-toxic”.
Consider `CNc1cccn2c(=O)c(O)c(C(=O)NCc3ccc(F)cc3)nc12`, for which, in data set [1], the pIC50 was 6.89.
The same measure, in the same setting: the figure for `O=C(Nc1cccn2c(=O)c(O)c(C(=O)NCc3ccc(F)cc3)nc12)c1ccccc1` is 7.74.
`CCN(C(=O)CN1CCOCC1)c1cccn2c(=O)c(O)c(C(=O)NCc3ccc(F)cc3)nc12`: the pIC50 in data set [1] was 7.64. In addition, the IC95 in data set [2] and in data set [3] was greater than 1000 nM throughout. The Activity result in the data set on MT4 is recorded as “Non-toxic”.
Turning to `CCNc1cccn2c(=O)c(O)c(C(=O)NCc3ccc(F)cc3)nc12`, the pIC50 in data set [1] was 7.44. Moreover, the IC95 in data set [2] is greater than 1000 nM; in data set [3], 1250 nM. The Activity result in the data set with MT4 was “Non-toxic”.
Regarding `CN(C)c1cccn2c(=O)c(O)c(C(=O)NCc3ccc(F)cc3)nc12`, the pIC50 in data set [1] was 7.15.
Regarding `CCCN(C(=O)C(=O)N(C)C)c1cccn2c(=O)c(O)c(C(=O)NCc3ccc(F)cc3)nc12`, the pIC50 in data set [1] is 7.74. The IC95 in data set [2] amounted to 500 nM; in data set [3] it was 31 nM. In addition, in the data set with MT4, the Activity result is reported as “Non-toxic”.
Turning to `CC(C)N(C(=O)C(=O)N(C)C)c1cccn2c(=O)c(O)c(C(=O)NCc3ccc(F)cc3)nc12`, the pIC50 in data set [1] was 7.68. The IC95 is greater than 1000 nM in data set [2] and 62 nM in data set [3]. In addition, the Activity entry with MT4 is recorded as “Non-toxic”.
In the same order, the values of `CCN(C(=O)CN(C)C)c1cccn2c(=O)c(O)c(C(=O)NCc3ccc(F)cc3)nc12` are 6.73, greater than 1000 nM, greater than 1000 nM and “Non-toxic”.
As to `CCN(C(=O)c1nnc(C)o1)c1cccn2c(=O)c(O)c(C(=O)NCc3ccc(F)cc3)nc12`, the pIC50 in data set [1] is 7.30. For the same compound, the IC95 was greater than 1000 nM in data set [2] and 500 nM in data set [3]. Further, the Activity result in the data set with MT4 was “Non-toxic”.
Taken in the same sequence, the figures for `CCN(C(=O)c1cscn1)c1cccn2c(=O)c(O)c(C(=O)NCc3ccc(F)cc3)nc12` were 7.68, greater than 1000 nM, 250 nM and “Non-toxic”.
With `O=C(NCc1ccc(F)cc1)c1nc2ccccn2c(=O)c1O`, in data set [1], the pIC50 is 7.66.
On to `CCN(C(=O)C(=O)N(C)C)c1cccn2c(=O)c(O)c(C(=O)NCc3ccc(F)cc3)nc12`, for which the pIC50 in data set [1] was 7.44. In data set [4], this compound returned a bioavailability of 40%. In the data set on Rattus norvegicus, this compound showed an AUC of 2.9 µM·h. For the same compound, the figures for the IC95 in data set [2] and in data set [3] were 250 nM and 62 nM, respectively. In addition, the clearance in data set [5] was found to be 24 mL/min/kg. The Activity result in the data set on MT4 is given as “Non-toxic”. In addition, in data set [6], the half-life was 4.5 h.
With `CCN(C(=O)C(=O)N1CCOCC1)c1cccn2c(=O)c(O)c(C(=O)NCc3ccc(F)cc3)nc12`, the pIC50 in data set [1] was 7.60. Moreover, the IC95 was determined as 250 nM in data set [2] and 31 nM in data set [3]. Also, in the data set on MT4, the Activity entry was “Non-toxic”.
As for `Cc1cccn2c(=O)c(O)c(C(=O)NCc3ccc(F)cc3)nc12`, the pIC50 in data set [1] was 8.05.
Turning to `CCN(C(=O)c1ccno1)c1cccn2c(=O)c(O)c(C(=O)NCc3ccc(F)cc3)nc12`, the pIC50 in data set [1] was 7.74. The IC95 in data set [2] is greater than 1000 nM; in data set [3], 500 nM. In addition, the Activity entry in the data set on MT4 is recorded as “Non-toxic”.

The pIC50 is the negative decadic logarithm of the IC50, by convention in mol/L. As a reminder, the bioavailability is the share of a dose that reaches the circulation, judged against a reference dose that is usually intravenous. Higher therefore signals much systemic uptake. The AUC is the area under the concentration-time curve, a measure of exposure. The low end stands for low exposure, the high end for high exposure. Usually clearance stands for the rate of elimination divided by the concentration. A low value points to a low capacity for elimination. For orientation: half-life means the time needed for the level to fall by half in the phase considered. A high value points to slow decline.
